Results from paper PMC9925696 (Neuro-Oncology, 2022).
Entries after “also recorded” stand apart in the source; their conditions may differ.

What was measured:
[1] = Safety evaluation; format: in vivo, human
Procedure, shortened: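 Adults (≥20 years) with recurrent/progressive grade 2-4 IDH1-R132 glioma received oral twice-daily dosing in 21-day cycles at 125-1400 mg (six levels). Escalation used a modified continual reassessment method (Bayesian logistic regression, overdose control) with cohorts of 3-6 patients and DLT assessment over the 21-day cycle. TEAEs were recorded up to 28 days after the last dose, graded by CTCAE v4.0 and counted once per patient at worst severity. LVEF was monitored by echocardiography or MUGA.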

[2] = mice, preclinical; cited from earlier work
[3] = system: orthotopic patient-derived xenograft model; settings: continuous administration, preclinical; cited from earlier work
[4] = system: D-2-hydroxyglutarate (D-2-HG); assay: D-2-HG concentration in resected tumor tissue; format: in vivo, human
Procedure, shortened: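 Patients with IDH1-R132 glioma who were scheduled for salvage surgery after progression took the oral test compound twice daily until surgery. Tumor was resected on the day of surgery, homogenized in 0.1 w/v% bovine serum albumin solution, and derivatized with diacetyl-l-tartaric anhydride. D-2-HG was then quantified by LC-MS/MS against a commercial D-2-HG reference standard. On-treatment values were compared with matched archived frozen tumor from previous surgery, where available.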

[5] = Plasma pharmacokinetics of DS-1001; format: in vivo, human; settings: for Increase in Cmax and AUC0-8 h with dose: day 1 and day 8 of cycle 1

Which “Dose reduction associated with neutrophil count decreased” value ([1]; N = 47) does the source give for `Cc1cn(C(=O)c2c(-c3c(Cl)cc(Cl)cc3Cl)noc2C(C)(C)F)c2cccc(/C=C/C(=O)O)c12` [DS-1001] here?
The value was 6.4%.

And the “Dose reduction associated with white blood cell count decreased” value ([1]; N = 47)?
Its value is 4.3%.

And the “Dry skin, all grades” value ([1]; N = 47)?
Its value is 10 (21.3) n (%).

And the “Dry skin, grade 3” value ([1]; N = 47)?
Its value is 0 n (%).

And the “Feces soft, all grades” value ([1]; N = 47)?
Its value is 6 (12.8) n (%).

And the “Feces soft, grade 3” value ([1]; N = 47)?
Its value is 0 n (%).

What about the “Grade 4 or 5 AEs or serious drug-related AEs” value ([1]; N = 47) of the same compound?
Its value is “No grade 4 or 5 AEs or serious drug-related AEs were reported”.

What about the “Headache, all grades” value ([1]; N = 47) of the same compound?
The value was 11 (23.4) n (%).

What about the “Headache, grade 3” value ([1]; N = 47) of the same compound?
Its value is 1 (2.1) n (%).

What about the “Hypophosphatemia, all grades” value ([1]; N = 47) of the same compound?
Its value is 2 (4.3) n (%).

What about the “Hypophosphatemia, grade 3” value ([1]; N = 47) of the same compound?
Its value is 2 (4.3) n (%).

And the “Nasopharyngitis, all grades” value ([1]; N = 47)?
Its value is 7 (14.9) n (%).

And the “Nasopharyngitis, grade 3” value ([1]; N = 47)?
Its value is 0 n (%).

And the “Nausea, all grades” value ([1]; N = 47)?
Its value is 12 (25.5) n (%).

And the “Nausea, grade 3” value ([1]; N = 47)?
The value was 0 n (%).

What about the “Neutrophil count decreased, all grades” value ([1]; N = 47) of the same compound?
Its value is 7 (14.9) n (%).

What about the “Neutrophil count decreased, grade 3” value ([1]; N = 47) of the same compound?
Its value is 6 (12.8) n (%).

And the “Patients with TEAEs associated with dose reduction” value ([1]; N = 47)?
Its value is 27.7%.

And the “Patients with at least 1 dose interruption due to TEAEs” value ([1]; N = 47)?
The value was 57.4%.

And the “Patients with at least 1 grade 3 AE (TEAE)” value ([1]; N = 47)?
Its value is 42.6%.

What about the “Pruritus, all grades” value ([1]; N = 47) of the same compound?
The value was 14 (29.8) n (%).

And the “Pruritus, grade 3” value ([1]; N = 47)?
Its value is 0 n (%).

And the “Rash, all grades” value ([1]; N = 47)?
Its value is 11 (23.4) n (%).

And the “Rash, grade 3” value ([1]; N = 47)?
The value was 0 n (%).

What about the “Skin hyperpigmentation, all grades” value ([1]; N = 47) of the same compound?
The value was 25 (53.2) n (%).

And the “Skin hyperpigmentation, grade 3” value ([1]; N = 47)?
Its value is 0 n (%).

What about the “Vomiting, all grades” value ([1]; N = 47) of the same compound?
Its value is 9 (19.1) n (%).

And the “Vomiting, grade 3” value ([1]; N = 47)?
The value was 0 n (%).

What about the “White blood cell count decreased, all grades” value ([1]; N = 47) of the same compound?
Its value is 3 (6.4) n (%).

And the “White blood cell count decreased, grade 3” value ([1]; N = 47)?
The value was 3 (6.4) n (%).

And the “Alanine aminotransferase increased, grade 3” value ([1]; N = 47, text)?
Its value is 6.4%.

What about the “Alopecia, any grade” value ([1]; N = 47, text) of the same compound?
Its value is 27.7%.

What about the “Arthralgia, any grade” value ([1]; N = 47, text) of the same compound?
The value was 27.7%.

And the “Aspartate aminotransferase increased, grade 3” value ([1]; N = 47, text)?
The value was 4.3%.

And the “Back pain, any grade” value ([1]; N = 47, text)?
Its value is 21.3%.

And the “Diarrhea, any grade” value ([1]; N = 47, text)?
The value was 46.8%.

What about the “Diarrhea, grade 3” value ([1]; N = 47, text) of the same compound?
Its value is 4.3%.

And the “Dry skin, any grade” value ([1]; N = 47, text)?
Its value is 21.3%.

And the “Headache, any grade” value ([1]; N = 47, text)?
The value was 23.4%.

What about the “Hypophosphatemia, grade 3” value ([1]; N = 47, text) of the same compound?
The value was 4.3%.

And the “Nausea, any grade” value ([1]; N = 47, text)?
Its value is 25.5%.

And the “Neutrophil count decreased, grade 3” value ([1]; N = 47, text)?
The value was 12.8%.

What about the “Pruritus, any grade” value ([1]; N = 47, text) of the same compound?
Its value is 29.8%.

And the “Rash, any grade” value ([1]; N = 47, text)?
Its value is 23.4%.

And the “Skin hyperpigmentation, any grade” value ([1]; N = 47, text)?
Its value is 53.2%.

And the “White blood cell count decreased, grade 3” value ([1]; N = 47, text)?
Its value is 6.4%.

And the “Dose-limiting toxicity (DLT)” value ([1]; at 1000 mg bid)?
Its value is “One DLT, grade 3 white blood cell count decreased”.

What about the “Dose modification due to pain” value ([1]; doses ≤250 mg bid) of the same compound?
Its value is “no dose modification due to pain”.

And the “Dose modification due to pain” value ([1]; doses ≥500 mg bid)?
The value was “most patients who received long-term administration of DS-1001 required dose modifications due to episodes of pain”.

What about the “Discontinued due to an AE (alanine aminotransferase increased)” value ([1]; of 39 patients who discontinued) of the same compound?
Its value is 1 patients.

What about the “All AEs, all grades” value ([1]; safety analysis set N = 47) of the same compound?
Its value is 45 (95.7) n (%).

And the “Distribution to the brain” value [2]?
The value was “good distribution to the brain”.

And the D-2-HG [3]?
The D-2-HG was “D-2-HG reduction”.

And the Tumor growth [3]?
The Tumor growth was “Tumor growth inhibition”.

And the “D-2-HG in on-treatment tumor tissue versus pre-treatment samples” value ([4]; 125 mg bid)?
Its value is “significantly lower levels of D-2-HG compared with the pre-treatment samples”.

And the “D-2-HG in on-treatment tumor tissue versus archived samples” value ([4]; seven on-treatment samples, 125-700 mg bid)?
Its value is “significantly lower amount of D-2-HG compared with pre-study archived samples; also recorded: extremely low compared with matched archived samples; also recorded: lower than archived samples; also recorded: significantly low levels of D-2-HG”.

And the “Increase in Cmax and AUC0-8 h with dose” value ([5]; 125 to 700 mg bid)?
Its value is “approximately dose-proportional”.

What about the “Increase in Cmax and AUC0-8 h with dose” value ([5]; 700 to 1400 mg bid) of the same compound?
Its value is “less than dose-proportional”.

And the “Median Tmax across dose range” value ([5]; day 1 of cycle 1, 125-1400 mg bid)?
The value was 2 to 6 h.

What about the “Median Tmax across dose range” value ([5]; day 8 of cycle 1, 125-1400 mg bid) of the same compound?
The value was 2 to 4 h.

And the “Steady-state levels achieved (plasma trough plateau)” value ([5]; most dose levels, except 1400 mg bid, data not shown)?
The value was ≤ 4 days.
